Measurements published in ChEMBL document CHEMBL4350962, “Expanding the Chemical Space of Withaferin A by Incorporating Silicon To Improve Its Clinical Potential on Human Ovarian Carcinoma Cells” (J Med Chem, 2019).
The source made the active and inactive calls. No cut-off for these calls is given here.

Tests used:
ARPE-19 = test: Cytotoxicity against human ARPE19 cells measured after 96 hrs by MTT assay; format: cell-based; conditions: ARPE-19, 96 h
Outline: (§1)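 Cells kept in DMEM or RPMI 1640 with 10% FBS and 5% penicillin-streptomycin at 37 °C, 5% CO2, seeded at 1 x 10⁴ cells/mL and left 24 h to adhere. Compounds or vehicle added over a concentration range for 96 h, then MTT 4 h; formazan dissolved in DMSO, absorbance read at 540 nm relative to control. IC50 given as mean ± SD of three independent experiments in duplicate.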

A2780 [1] = test: Cell cycle arrest in cisplatin-sensitive human A2780 cells assessed as increase in DNA fragmentation after 48 hrs by DAPI-staining based assay; format: functional
Outline: (§2)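 A2780 cells seeded in T25 flasks, 24 h at 37 °C, then exposed 48 h to vehicle or compound at several concentrations. 1 x 10⁶ cells/mL spun at 400 g for 5 min, resuspended in lysis buffer with DAPI, 5 min at 37 °C, then stabilization buffer added. DNA content read by image cytometry to give sub-G1, G0/G1, S and G2 fractions; mean ± s.e. mean, n = 2.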

[2] = (§3) Antiproliferative activity against cisplatin-resistant human A2780/CP70 cells measured after 96 hrs by MTT assay; format: functional; conditions: A2780/CP70, 96 h; outline: as §1
A2780 [3] = test: Antiproliferative activity against cisplatin-sensitive human A2780 cells measured after 96 hrs by MTT assay; format: functional, cell-based; conditions: for IC50: A2780, 96 h; outline: as §1
[4] = Selectivity index, ratio of IC50 for human ARPE19 cells to IC50 for cisplatin-resistant human A2780/CP70 cells; format: toxicity; conditions: ARPE19 cells versus cisplatin-resistant A2780/CP70 cells, read-out: Ratio IC50
A2780 [5] = test: Cell cycle arrest in cisplatin-sensitive human A2780 cells assessed as accumulation at G0/G1 phase at 5 to 10 uM after 48 hrs by DAPI-staining based assay; format: functional; outline: as §2
A2780 [6] = test: Cell cycle arrest in cisplatin-sensitive human A2780 cells assessed as increase in accumulation at sub-G0/G1 phase at 5 to 10 uM after 48 hrs by DAPI-staining based assay; format: functional; outline: as §2
[7] = Selectivity index, ratio of IC50 for human ARPE19 cells to IC50 for cisplatin-sensitive human A2780 cells; format: toxicity; conditions: ARPE19 cells versus cisplatin-sensitive A2780 cells, read-out: Ratio IC50
A2780 [8] = test: Cell cycle arrest in cisplatin-sensitive human A2780 cells assessed as accumulation at G0/G1 phase at 10 to 60 uM after 48 hrs by DAPI-staining based assay; format: functional; outline: as §2
A2780 [9] = test: Cell cycle arrest in cisplatin-sensitive human A2780 cells assessed as increase in accumulation at sub-G0/G1 phase at 10 to 60 uM after 48 hrs by DAPI-staining based assay; format: functional; outline: as §2
Homo sapiens = species on record: Homo sapiens; test: as §3; format: functional; outline: as §1

For `CC1=C(CO[Si](C)(C)C(C)(C)C)C(=O)O[C@@H]([C@@H](C)[C@H]2CC[C@H]3[C@@H]4C[C@H]5O[C@]56[C@@H](O)C=CC(=O)[C@]6(C)[C@H]4CC[C@]23C)C1`, the IC50 (ARPE-19) was 12.4 nM, the Activity (A2780 [1]) was “Dose-dependent effect” and the IC50 [2] was > 100 nM. The IC50 (A2780 [3]) was 47.5 nM, the selectivity ratio [4] was 0.1 and the Activity (A2780 [5]) was “inactive”. For the same molecule, the Activity (A2780 [6]) was “Active” and the selectivity ratio [7] was 0.3.

In the case of `CC1=C(CO[Si](C)(C)C(C)(C)C)C(=O)O[C@@H]([C@@H](C)[C@H]2CC[C@H]3[C@@H]4C[C@H]5O[C@]56C(=O)C=CC(=O)[C@]6(C)[C@H]4CC[C@]23C)C1`, the Activity (A2780 [8]) is reported as “inactive”, the IC50 (ARPE-19) is reported as 1660 nM and the Activity (A2780 [1]) is reported as “Dose-dependent effect”. For the same molecule, the IC50 [2] was > 100 nM, the IC50 (A2780 [3]) was 17 nM and the selectivity ratio [4] was 11.3. For the same molecule, the Activity (A2780 [9]) was “Active” and the selectivity ratio [7] was 97.7.

In the case of `CCCCCC[Si](CCCCCC)(CCCCCC)OCC1=C(C)C[C@H]([C@@H](C)[C@H]2CC[C@H]3[C@@H]4C[C@H]5O[C@]56C(=O)C=CC(=O)[C@]6(C)[C@H]4CC[C@]23C)OC1=O`, the Activity (Homo sapiens) is reported as “inactive” and the Activity (A2780 [3]) is reported as “inactive”.
